Measurements from ChEMBL document CHEMBL1137365, “1,4,5,6-tetrahydropyrrolo[3,4-c]pyrazoles: identification of a potent Aurora kinase inhibitor with a favorable antitumor kinase inhibition profile” (J Med Chem, 2006).
Active and inactive are the calls of the source. The calls are words filed in the database; no cut-off is given here.

What was measured:
[1] = Aqueous solubility at pH 5.5; format: physicochemical
Summary of the method: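 Aqueous solubility measured on the hydrochloride salt at pH 5.5.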

[2] = tested on: HCT-116; test: Antiproliferative activity against HCT116 cells; format: functional, cell-based; conditions: Homo sapiens
Summary of the method: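 HCT-116 human colon carcinoma cells; proliferation IC50 taken from dose-response curves, reported as the mean of at least three independent determinations.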

[3] = molecular target: T1, Aurora kinase A (Homo sapiens, UniProt O14965); test: Inhibition of Aurora A kinase
T1 sequence (O14965 whole entry): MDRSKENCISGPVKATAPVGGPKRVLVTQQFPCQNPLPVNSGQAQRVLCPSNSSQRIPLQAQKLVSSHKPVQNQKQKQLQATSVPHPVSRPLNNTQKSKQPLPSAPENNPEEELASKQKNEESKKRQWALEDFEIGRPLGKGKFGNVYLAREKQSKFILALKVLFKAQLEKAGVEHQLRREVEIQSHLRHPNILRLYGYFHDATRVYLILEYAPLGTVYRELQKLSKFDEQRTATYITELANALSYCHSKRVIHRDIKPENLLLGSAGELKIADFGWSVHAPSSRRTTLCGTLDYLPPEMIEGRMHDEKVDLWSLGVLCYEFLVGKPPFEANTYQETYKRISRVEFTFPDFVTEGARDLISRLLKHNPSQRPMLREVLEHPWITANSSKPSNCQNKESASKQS

[4] = tested on: HCT-116; test: Cell cycle arrest in HCT116 cells by accumulation at G2/M phase; format: functional, cell-based; conditions: Homo sapiens
[5] = molecular target: Aurora kinase B (Homo sapiens, UniProt Q96GD4); test: Inhibition of Aurora B kinase
Summary of the method: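 Biochemical Aurora-B kinase inhibition; IC50 reported as the mean of at least three individual determinations.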

[6] = tested on: HCT-116; test: Inhibition of histone h3 phosphorylation in HCT116 cells by Western blot analysis; format: functional, cell-based; conditions: Homo sapiens
Summary of the method: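 HCT-116 cells probed by Western blot for histone H3 phosphorylated at serine 10. α-Tubulin antibody used as the loading control.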

[7] = tested on: MCF7; test: Antiproliferative activity against MCF7 cells; format: functional, cell-based; conditions: Homo sapiens
Summary of the method: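 IC50 taken from dose-response curves of cell proliferation; each reported value is the mean of three or more independent curves.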

[8] = tested on: HL-60; test: Antitumor activity against HL60 cells xenografted in SCID mouse at 7.5 to 30 mg/kg, iv after 5 days; format: functional; conditions: dose mg/kg 7.5-30
Summary of the method: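 SCID mice carrying HL-60 human tumor xenografts. Dosed iv twice daily for 5 days (bid × 5) at 7.5 to 30 mg/kg. Tumor growth inhibition followed over time.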

[9] = tested on: A2780; test: Antiproliferative activity against A2780 cells; format: functional, cell-based; conditions: Homo sapiens
[10] = tested on: HL-60; test: Body weight loss of SCID mouse xenografted with HL60 cells at 30 mg/kg, iv after 5 days; format: functional
[11] = tested on: HeLa; test: Antiproliferative activity against HeLa cells; format: functional, cell-based; conditions: Homo sapiens
[12] = Cmax in CD1 mouse at 10 mg/kg, iv; format: ADME, organism-based; set-up: dose 10 mg/kg, route intravenous; conditions: in vivo
Summary of the method: (§1)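 Plasma levels followed up to 6 h post-dose. Parameters estimated individually for three mice (M1–M3) and reported as mean and SD.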

[13] = AUC in CD1 mouse at 10 mg/kg, iv; format: ADME, organism-based; set-up: dose 10 mg/kg, route intravenous; conditions: plasma; summary of the method: as §1
[14] = molecular target: Serine/threonine-protein kinase NIM1 (Homo sapiens, UniProt Q8IY84); test: Inhibition of NIM1
[15] = Terminal half life in CD1 mouse at 10 mg/kg, iv; format: ADME, organism-based; set-up: dose 10 mg/kg, route intravenous; conditions: in vivo, read-out: beta t1/2 (converted); summary of the method: as §1
[16] = molecular target: T2, Serine/threonine-protein kinase SULU (Caenorhabditis elegans, UniProt P46549); test: Inhibition of SULU
T2 sequence (P46549 whole entry): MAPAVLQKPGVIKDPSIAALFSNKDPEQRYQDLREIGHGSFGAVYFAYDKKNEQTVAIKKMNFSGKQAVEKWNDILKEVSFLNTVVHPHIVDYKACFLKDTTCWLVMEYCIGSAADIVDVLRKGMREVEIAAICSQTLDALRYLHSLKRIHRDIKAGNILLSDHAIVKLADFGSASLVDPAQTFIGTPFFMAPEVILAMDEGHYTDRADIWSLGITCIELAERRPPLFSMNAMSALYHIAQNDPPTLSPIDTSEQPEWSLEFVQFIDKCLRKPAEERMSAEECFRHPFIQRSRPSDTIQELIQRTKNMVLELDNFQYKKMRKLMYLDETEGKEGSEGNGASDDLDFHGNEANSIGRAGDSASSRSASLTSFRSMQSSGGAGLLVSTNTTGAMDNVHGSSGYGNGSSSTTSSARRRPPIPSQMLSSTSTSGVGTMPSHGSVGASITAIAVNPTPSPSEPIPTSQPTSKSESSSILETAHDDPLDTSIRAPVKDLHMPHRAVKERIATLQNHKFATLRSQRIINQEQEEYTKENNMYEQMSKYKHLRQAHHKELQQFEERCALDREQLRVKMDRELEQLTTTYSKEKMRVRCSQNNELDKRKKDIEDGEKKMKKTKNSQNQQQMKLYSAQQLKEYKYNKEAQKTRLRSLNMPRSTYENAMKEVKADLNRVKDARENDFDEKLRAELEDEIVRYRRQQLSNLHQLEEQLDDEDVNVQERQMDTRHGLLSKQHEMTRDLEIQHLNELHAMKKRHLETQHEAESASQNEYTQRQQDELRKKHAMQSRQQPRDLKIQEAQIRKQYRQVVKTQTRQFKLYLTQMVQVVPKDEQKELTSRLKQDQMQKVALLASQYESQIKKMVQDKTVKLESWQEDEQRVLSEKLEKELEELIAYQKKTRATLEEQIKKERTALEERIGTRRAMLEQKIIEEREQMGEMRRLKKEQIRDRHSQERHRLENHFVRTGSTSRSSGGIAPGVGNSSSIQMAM

[17] = molecular target: T3, Aurora kinase C (Homo sapiens, UniProt Q9UQB9); test: Inhibition of Aurora C kinase
T3 sequence (Q9UQB9 whole entry): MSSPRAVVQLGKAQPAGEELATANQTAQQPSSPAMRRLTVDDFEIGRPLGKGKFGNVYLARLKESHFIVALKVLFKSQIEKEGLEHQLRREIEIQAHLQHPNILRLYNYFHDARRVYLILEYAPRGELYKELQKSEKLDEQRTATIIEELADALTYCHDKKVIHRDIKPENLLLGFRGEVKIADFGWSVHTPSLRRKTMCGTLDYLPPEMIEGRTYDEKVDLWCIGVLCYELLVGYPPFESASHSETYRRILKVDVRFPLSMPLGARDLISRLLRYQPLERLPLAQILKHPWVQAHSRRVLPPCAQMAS

[18] = Volume of distribution in CD1 mouse at 10 mg/kg, iv; format: ADME, organism-based; set-up: dose 10 mg/kg, route intravenous; conditions: in vivo, read-out: Vss; summary of the method: as §1
[19] = molecular target: T4, 3-phosphoinositide-dependent protein kinase 1 (Homo sapiens, UniProt O15530); test: Inhibition of PDK1
T4 sequence (O15530 whole entry): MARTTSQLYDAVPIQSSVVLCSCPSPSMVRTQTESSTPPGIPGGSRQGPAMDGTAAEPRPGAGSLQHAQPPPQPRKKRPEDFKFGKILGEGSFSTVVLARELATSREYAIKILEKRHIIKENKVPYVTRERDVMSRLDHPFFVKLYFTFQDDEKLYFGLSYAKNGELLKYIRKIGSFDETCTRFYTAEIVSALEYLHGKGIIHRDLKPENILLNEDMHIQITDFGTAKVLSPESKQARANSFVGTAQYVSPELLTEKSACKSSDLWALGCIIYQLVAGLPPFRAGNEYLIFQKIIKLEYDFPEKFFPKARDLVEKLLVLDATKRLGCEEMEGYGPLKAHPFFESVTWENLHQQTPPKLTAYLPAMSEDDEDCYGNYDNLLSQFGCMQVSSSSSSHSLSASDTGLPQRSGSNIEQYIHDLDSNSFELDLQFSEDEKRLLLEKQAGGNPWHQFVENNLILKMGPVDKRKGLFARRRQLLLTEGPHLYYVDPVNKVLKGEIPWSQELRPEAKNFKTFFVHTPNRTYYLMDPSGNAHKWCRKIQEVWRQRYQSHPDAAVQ

[20] = molecular target: Vascular endothelial growth factor receptor 3 (Homo sapiens, UniProt P35916); test: Inhibition of VEGFR3
[21] = molecular target: T5, Inhibitor of nuclear factor kappa-B kinase subunit beta (Homo sapiens, UniProt O14920); test: Inhibition of IKK2
T5 sequence (O14920 whole entry): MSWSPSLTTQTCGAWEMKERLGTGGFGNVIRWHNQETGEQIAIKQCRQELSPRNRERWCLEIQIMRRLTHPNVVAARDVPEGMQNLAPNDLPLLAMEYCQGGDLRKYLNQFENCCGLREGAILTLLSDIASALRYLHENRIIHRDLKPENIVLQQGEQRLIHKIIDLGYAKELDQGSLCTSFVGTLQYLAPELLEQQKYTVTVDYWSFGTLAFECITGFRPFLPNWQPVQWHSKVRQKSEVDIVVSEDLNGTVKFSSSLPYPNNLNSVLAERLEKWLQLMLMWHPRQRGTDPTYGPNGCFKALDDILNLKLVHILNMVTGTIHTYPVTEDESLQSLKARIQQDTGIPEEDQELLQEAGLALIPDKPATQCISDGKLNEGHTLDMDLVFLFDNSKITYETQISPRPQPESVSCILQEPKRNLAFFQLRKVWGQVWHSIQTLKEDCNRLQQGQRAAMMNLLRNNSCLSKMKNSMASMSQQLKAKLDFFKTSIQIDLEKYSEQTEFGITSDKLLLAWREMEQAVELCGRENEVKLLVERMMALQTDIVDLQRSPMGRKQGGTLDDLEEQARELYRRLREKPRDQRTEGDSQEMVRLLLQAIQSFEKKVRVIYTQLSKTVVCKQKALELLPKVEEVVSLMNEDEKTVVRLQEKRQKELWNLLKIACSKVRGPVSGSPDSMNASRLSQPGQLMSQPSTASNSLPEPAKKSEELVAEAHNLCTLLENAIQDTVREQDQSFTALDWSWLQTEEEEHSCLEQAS

[22] = Clearance in CD1 mouse at 10 mg/kg, iv; format: ADME, organism-based; set-up: dose 10 mg/kg, route intravenous; conditions: in vivo; summary of the method: as §1
[23] = molecular target: T6, Tyrosine-protein kinase ZAP-70 (Homo sapiens, UniProt P43403); test: Inhibition of ZAP70
T6 sequence (P43403 whole entry): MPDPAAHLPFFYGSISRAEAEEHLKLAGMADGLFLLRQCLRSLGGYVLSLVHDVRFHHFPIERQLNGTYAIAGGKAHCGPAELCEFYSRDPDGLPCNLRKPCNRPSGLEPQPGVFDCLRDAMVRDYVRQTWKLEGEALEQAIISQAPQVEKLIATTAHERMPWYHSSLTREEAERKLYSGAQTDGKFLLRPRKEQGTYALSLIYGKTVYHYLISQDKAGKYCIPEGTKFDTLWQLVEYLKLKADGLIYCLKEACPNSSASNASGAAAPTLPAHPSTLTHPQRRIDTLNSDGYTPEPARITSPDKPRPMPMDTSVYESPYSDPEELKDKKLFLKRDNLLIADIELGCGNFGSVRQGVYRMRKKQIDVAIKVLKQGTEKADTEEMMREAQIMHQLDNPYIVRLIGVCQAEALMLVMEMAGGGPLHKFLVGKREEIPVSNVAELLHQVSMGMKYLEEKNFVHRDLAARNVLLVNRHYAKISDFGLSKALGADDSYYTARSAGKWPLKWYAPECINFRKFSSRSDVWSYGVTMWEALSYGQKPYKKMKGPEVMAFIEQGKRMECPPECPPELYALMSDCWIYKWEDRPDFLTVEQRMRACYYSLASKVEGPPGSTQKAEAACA

Sequence of Aurora kinase B (Q96GD4 whole entry): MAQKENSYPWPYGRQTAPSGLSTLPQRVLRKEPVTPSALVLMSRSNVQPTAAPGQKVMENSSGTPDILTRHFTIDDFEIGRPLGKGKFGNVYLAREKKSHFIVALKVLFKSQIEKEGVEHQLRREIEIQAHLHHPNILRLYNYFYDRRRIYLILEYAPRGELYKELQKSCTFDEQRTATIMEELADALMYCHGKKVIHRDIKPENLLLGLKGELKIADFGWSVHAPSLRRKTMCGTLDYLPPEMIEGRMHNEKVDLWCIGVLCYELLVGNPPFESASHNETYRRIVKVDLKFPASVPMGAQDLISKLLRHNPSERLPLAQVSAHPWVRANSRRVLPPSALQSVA
Sequence of Serine/threonine-protein kinase NIM1 (Q8IY84 whole entry): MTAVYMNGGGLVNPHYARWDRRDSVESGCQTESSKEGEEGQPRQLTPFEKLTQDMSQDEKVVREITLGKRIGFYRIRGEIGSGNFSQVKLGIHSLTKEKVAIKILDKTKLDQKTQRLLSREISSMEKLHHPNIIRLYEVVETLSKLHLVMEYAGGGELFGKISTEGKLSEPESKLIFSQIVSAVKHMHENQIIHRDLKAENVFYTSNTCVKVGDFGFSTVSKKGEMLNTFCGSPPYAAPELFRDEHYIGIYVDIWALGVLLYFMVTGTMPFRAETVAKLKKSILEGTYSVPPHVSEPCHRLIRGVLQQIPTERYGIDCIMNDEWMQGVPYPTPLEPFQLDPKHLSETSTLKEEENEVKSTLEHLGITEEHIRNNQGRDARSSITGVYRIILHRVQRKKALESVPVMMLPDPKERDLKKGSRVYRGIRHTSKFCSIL
Sequence of Vascular endothelial growth factor receptor 3 (P35916 whole entry): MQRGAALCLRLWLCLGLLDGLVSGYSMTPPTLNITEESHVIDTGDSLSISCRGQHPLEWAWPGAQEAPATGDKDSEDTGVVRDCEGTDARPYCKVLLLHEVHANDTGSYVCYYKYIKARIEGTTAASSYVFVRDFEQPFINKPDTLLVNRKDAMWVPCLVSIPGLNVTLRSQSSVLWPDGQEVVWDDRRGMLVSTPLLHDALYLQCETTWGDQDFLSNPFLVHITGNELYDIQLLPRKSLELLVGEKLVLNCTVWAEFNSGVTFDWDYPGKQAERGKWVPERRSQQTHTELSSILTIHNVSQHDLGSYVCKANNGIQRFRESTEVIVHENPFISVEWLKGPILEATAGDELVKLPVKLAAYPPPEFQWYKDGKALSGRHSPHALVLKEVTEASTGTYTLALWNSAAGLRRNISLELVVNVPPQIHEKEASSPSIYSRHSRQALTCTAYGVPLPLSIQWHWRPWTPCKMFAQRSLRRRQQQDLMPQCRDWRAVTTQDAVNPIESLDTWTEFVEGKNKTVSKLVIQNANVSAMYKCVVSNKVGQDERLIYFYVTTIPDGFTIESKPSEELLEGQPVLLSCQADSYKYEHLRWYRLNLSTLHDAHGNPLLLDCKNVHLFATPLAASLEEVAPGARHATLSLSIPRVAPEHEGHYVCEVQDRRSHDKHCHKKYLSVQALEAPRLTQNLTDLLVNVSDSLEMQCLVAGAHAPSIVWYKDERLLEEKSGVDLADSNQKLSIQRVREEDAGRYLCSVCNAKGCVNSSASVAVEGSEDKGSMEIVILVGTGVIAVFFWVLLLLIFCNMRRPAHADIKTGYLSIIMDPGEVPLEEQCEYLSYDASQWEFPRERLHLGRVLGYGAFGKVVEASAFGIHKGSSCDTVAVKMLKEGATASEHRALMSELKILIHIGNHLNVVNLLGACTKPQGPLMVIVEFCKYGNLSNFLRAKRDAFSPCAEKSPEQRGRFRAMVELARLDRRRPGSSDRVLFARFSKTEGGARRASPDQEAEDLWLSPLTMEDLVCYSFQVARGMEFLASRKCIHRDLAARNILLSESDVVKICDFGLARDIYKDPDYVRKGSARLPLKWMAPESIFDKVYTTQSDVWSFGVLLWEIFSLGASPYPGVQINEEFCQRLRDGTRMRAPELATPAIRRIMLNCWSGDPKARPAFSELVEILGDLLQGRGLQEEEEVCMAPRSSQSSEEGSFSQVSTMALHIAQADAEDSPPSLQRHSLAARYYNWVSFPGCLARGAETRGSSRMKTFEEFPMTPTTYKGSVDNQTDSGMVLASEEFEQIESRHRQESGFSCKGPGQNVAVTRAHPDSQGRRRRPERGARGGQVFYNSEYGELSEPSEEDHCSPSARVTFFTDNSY

Row | SMILES | IC50 [2] [nM] | IC50 [3] [nM] | EC50 [4] [nM] | IC50 [5] [nM] | further results
1 | CO[C@@H](C(=O)N1Cc2n[nH]c(NC(=O)c3ccc(N4CCN(C)CC4)cc3)c2C1)c1ccccc1.Cl | – | – | – | – | solubility [1]: > 15 mg/mL
2 | CN1CCN(c2ccc(C(=O)Nc3n[nH]c4c3CN(C(=O)Cc3ccccc3)C4)cc2)CC1 | 220 | 130 | 500 | – | –
3 | C[C@@H](C(=O)N1Cc2[nH]nc(NC(=O)c3ccc(N4CCN(C)CC4)cc3)c2C1)c1ccccc1 | 21 | 24 | 100 | 99 | –
4 | CN1CCN(c2ccc(C(=O)Nc3n[nH]c4c3CN(C(=O)[C@H](O)c3ccccc3)C4)cc2)CC1 | 97 | 6 | > 200 | 48 | –
5 | C[C@H](C(=O)N1Cc2n[nH]c(NC(=O)c3ccc(N4CCN(C)CC4)cc3)c2C1)c1ccccc1 | – | 452 | – | 1210 | –
6 | CO[C@@H](C(=O)N1Cc2[nH]nc(NC(=O)c3ccc(N4CCN(C)CC4)cc3)c2C1)c1ccccc1 [DANUSERTIB] | 31 | – | 80 | – | Activity [6]: Active; IC50 [7]: 80 nM; TGI [8]: 98%; IC50 [9]: 28 nM; Activity [10]: 16%; IC50 [11]: 140 nM
7 | CO[C@@H](C(=O)N1Cc2n[nH]c(NC(=O)c3ccc(N4CCN(C)CC4)cc3)c2C1)c1ccccc1 [DANUSERTIB] | – | – | – | – | Cmax [12]: 9.6 µM; AUC [13]: 6.5 µM·h; IC50 [14]: > 10000 nM; half-life [15]: 1.4 h; IC50 [16]: > 10000 nM; IC50 [17]: 61 nM; Vd [18]: 3.7 L/kg; IC50 [19]: > 10000 nM; IC50 [20]: 161 nM; IC50 [21]: > 10000 nM; clearance [22]: 60 mL/min/kg; IC50 [23]: > 10000 nM
8 | CN1CCN(c2ccc(C(=O)Nc3n[nH]c4c3CN(C(=O)[C@H](F)c3ccccc3)C4)cc2)CC1 | 50 | 9 | 110 | 300 | –
